Calls of active or inactive are those of the source.
Key:
J774 = test: Selectivity index, ratio of IC50 for mouse COX1 in mouse J774 cells to IC50 for mouse COX2 in LPS-stimulated mouse J774 cells; type: cell-based
Summary of the method: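 The ratio is IC50(COX-1)/IC50(COX-2), both from J774 cells. For COX-1, cells were given a 15 min compound pretreatment and then 15 µM arachidonic acid for 30 min. For COX-2, cells were exposed to LPS (10 µg/mL) for 24 h with compound. In both, PGE2 was measured by radioimmunoassay and IC50 came from a sigmoidal fit of the means of three experiments.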

[1] = biological target: T1, Prostaglandin G/H synthase 1 (Mus musculus, UniProt P22437); test: Inhibition of mouse COX1 in mouse J774 cells assessed as PGE2 production by radioimmunoassay; type: cell-based
T1 sequence (P22437 whole entry): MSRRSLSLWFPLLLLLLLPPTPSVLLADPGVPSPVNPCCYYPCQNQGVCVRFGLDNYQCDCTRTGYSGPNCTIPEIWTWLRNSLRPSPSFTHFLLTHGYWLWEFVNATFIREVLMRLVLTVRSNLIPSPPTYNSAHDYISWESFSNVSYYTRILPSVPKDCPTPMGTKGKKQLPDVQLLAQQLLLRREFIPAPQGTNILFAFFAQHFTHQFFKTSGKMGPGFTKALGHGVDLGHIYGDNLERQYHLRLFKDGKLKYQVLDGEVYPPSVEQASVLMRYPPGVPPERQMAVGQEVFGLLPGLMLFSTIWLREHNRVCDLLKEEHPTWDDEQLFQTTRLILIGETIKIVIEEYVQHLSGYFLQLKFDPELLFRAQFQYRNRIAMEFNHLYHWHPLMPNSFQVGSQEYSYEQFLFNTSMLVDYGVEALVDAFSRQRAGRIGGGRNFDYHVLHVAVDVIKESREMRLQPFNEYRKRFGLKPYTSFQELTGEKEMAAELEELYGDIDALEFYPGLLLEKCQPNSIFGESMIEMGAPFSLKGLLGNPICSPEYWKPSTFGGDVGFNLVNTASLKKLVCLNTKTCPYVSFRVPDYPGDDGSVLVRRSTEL

[2] = biological target: T2, Prostaglandin G/H synthase 2 (Mus musculus, UniProt Q05769); test: Inhibition of mouse COX2 in LPS-stimulated mouse J774 cells assessed as PGE2 production by radioimmunoassay; type: cell-based
T2 sequence (Q05769 whole entry): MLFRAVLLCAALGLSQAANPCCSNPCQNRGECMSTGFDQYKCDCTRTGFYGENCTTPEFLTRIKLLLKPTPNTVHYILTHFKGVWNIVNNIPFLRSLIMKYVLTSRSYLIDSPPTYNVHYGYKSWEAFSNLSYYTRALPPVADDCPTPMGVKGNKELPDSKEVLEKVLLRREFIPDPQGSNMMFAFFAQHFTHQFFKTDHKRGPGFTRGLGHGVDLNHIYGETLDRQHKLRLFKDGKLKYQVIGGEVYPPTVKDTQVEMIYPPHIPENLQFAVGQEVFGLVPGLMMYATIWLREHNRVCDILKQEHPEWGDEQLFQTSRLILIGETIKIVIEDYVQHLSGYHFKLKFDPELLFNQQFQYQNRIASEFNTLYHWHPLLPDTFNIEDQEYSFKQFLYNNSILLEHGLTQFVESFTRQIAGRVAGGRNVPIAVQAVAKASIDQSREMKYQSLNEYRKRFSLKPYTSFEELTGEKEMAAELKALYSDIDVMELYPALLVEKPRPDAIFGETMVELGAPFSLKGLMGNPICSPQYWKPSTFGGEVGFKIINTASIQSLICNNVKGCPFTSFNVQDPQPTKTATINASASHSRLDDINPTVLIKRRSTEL
Summary of the method: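 J774 cells in serum-free medium were stimulated with E. coli LPS (10 µg/mL) for 24 h to induce COX-2, with or without compound present. Supernatant PGE2 was measured by radioimmunoassay. Percent inhibition was taken against control; triplicate wells, mean of three experiments; IC50 from a variable-slope sigmoidal fit.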

Rattus norvegicus [3] = test: Antiinflammatory activity against carrageenan-induced hyperalgesia in rat assessed as paw pressure at 20 mg/kg, po after 120 mins; type: functional
Summary of the method: (§1)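 Rats received carrageenan (0.1 mL, 1%) intraplantar 4 h before the test, then compound at 20 mg/kg po. Nociceptive threshold was measured with an analgesimeter (Leighton method) before and 30, 60 and 120 min after treatment, with a 250 g cutoff. Groups had 5-6 rats; mean ± SEM, ANOVA with Fisher's PLSD post hoc.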

Rattus norvegicus [4] = test: Antiinflammatory activity against carrageenan-induced hyperalgesia in rat assessed as paw pressure at 20 mg/kg, po after 30 mins; type: functional; summary of the method: as §1
Mus musculus [5] = test: Antinociceptive activity against acetic acid-induced abdominal constriction in Swiss albino mouse assessed as number of writhes at 20 mg/kg, po; type: functional, Abdomen
Summary of the method: (§2)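 Male Swiss albino mice (23-25 g) were dosed per os, with CMC as vehicle, 30 min before 0.6% acetic acid. Stretching movements were counted for 10 min, starting 5 min after acetic acid (Koster method). Results are mean ± SEM; ANOVA with Fisher's PLSD, versus vehicle-treated mice.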

Rattus norvegicus [6] = test: Antiinflammatory activity against carrageenan-induced edema in rat assessed as paw volume at 20 mg/kg, po […]; type: functional
Summary of the method: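 Carrageenan (0.1 mL of 1.0%) was injected intraplantar into Sprague-Dawley or Wistar rats (150-200 g). Compound was given po at 20 mg/kg 3 h 30 min after carrageenan. Right hind paw volume was measured by plethysmometer 4 h after carrageenan and compared with saline/carrageenan controls. Values are in mL, with 5-6 rats per group.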

Mus musculus [7] = test: Antinociceptive activity against acetic acid-induced abdominal constriction in Swiss albino mouse assessed as reduction in number of writhes at 20 mg/kg, po; type: functional, organism-based; set-up: dose 20 mg/kg; details: Abdomen; summary of the method: as §2
Mus musculus [8] = test: Antinociceptive activity against acetic acid-induced abdominal constriction in Swiss albino mouse assessed as number of writhes at 10 mg/kg, po; type: functional, Abdomen; summary of the method: as §2
Rattus norvegicus [9] = test: Antiinflammatory activity against carrageenan-induced hyperalgesia in rat assessed as paw pressure at 20 mg/kg, po after 60 mins; type: functional; summary of the method: as §1
Homo sapiens = organism: Homo sapiens; test: Selectivity index, ratio of IC50 for human COX1 to IC50 for human COX2 by whole blood assay
Summary of the method: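 Human whole blood from three healthy donors (no NSAID for 2 weeks); compounds in DMSO at final 0.01–1000 µM. COX-2: heparinized blood from aspirin-pretreated donors (300 mg, 48 h) with LPS 10 µg/mL, 24 h, 37 °C; plasma PGE2 by RIA. COX-1: blood clotted 1 h, 37 °C; serum TXB2 by RIA. Mean % inhibition vs vehicle; IC50(COX-1)/IC50(COX-2).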

[10] = biological target: T3, Prostaglandin G/H synthase 2 (Homo sapiens, UniProt P35354); test: Inhibition of COX2 in human whole blood assessed as effect on thrombin-induced TXB2 production; type: tissue-based
T3 sequence (P35354 whole entry): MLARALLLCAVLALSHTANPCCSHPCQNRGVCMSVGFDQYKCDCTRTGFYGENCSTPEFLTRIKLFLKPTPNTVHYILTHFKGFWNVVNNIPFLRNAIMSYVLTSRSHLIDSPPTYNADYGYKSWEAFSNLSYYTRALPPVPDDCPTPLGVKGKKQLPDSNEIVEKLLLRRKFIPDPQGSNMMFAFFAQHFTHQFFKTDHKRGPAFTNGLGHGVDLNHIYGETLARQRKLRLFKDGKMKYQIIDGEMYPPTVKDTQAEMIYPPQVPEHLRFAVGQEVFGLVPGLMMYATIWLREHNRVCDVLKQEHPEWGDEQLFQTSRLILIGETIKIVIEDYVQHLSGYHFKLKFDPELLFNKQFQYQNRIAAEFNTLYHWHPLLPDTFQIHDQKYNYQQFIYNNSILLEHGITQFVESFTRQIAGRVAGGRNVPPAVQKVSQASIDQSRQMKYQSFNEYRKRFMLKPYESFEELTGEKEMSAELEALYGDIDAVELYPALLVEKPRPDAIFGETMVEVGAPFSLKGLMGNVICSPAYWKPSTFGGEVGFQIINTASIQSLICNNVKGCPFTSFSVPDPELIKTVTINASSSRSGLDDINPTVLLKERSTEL

[11] = biological target: Prostaglandin G/H synthase 1 (Homo sapiens, UniProt P23219); test: Inhibition of COX1 in human whole blood allowed to clot assessed as TXB2 production
Chain of Prostaglandin G/H synthase 1 (Homo sapiens, UniProt P23219) (P23219 whole entry): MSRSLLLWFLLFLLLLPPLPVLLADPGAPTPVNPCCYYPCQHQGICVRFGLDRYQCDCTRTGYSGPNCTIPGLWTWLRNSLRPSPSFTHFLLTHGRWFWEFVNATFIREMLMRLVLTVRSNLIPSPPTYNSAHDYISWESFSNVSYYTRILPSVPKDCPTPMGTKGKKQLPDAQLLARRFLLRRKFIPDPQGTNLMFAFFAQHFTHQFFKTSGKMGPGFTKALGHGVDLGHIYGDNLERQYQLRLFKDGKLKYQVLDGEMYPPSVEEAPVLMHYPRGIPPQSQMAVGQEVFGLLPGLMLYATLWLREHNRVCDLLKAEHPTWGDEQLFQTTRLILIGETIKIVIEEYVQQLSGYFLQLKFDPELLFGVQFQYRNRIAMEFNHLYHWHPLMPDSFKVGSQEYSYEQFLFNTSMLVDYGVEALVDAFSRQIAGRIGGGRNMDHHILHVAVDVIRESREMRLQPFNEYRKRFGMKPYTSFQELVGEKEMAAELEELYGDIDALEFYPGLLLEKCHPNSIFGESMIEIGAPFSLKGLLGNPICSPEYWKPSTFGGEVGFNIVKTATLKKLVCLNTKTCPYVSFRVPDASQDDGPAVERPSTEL

Row | SMILES | IC50 [1] [nM] | IC50 [2] [nM] | Ratio IC50 (J774) | also measured
1 | CCOC(=O)Cc1cc(-c2ccc(S(C)(=O)=O)cc2)n(-c2ccc(C(F)(F)F)cc2)c1C |  |  | > 1600 | 
2 | COCCc1cc(-c2ccc(S(C)(=O)=O)cc2)n(-c2ccccc2)c1C | > 100000 | 48 | > 2080 | 
3 | CCOC(=O)Cc1cc(-c2ccc(S(C)(=O)=O)cc2)n(-c2ccc(C)cc2)c1C |  |  | > 208 | 
4 | CCOC(=O)Cc1cc(-c2ccc(S(C)(=O)=O)cc2)n(-c2ccccc2)c1C |  |  | > 2500 | 
5 | CS(=O)(=O)c1ccc(C2=C(c3ccccc3)C(=O)OC2)cc1 |  |  |  | Ratio IC50 (Homo sapiens): > 200
6 | CCCOCCc1cc(-c2ccc(S(C)(=O)=O)cc2)n(-c2ccccc2)c1C | > 100000 | 18 | > 5560 | IC50 [10]: 1300 nM; Activity (Rattus norvegicus [3]): 50.6 g; Activity (Rattus norvegicus [4]): 56.3 g; Ratio IC50 (Homo sapiens): 66; Activity (Mus musculus [5]): 13.6; Activity (Rattus norvegicus [6]): 1.41 mL; Activity (Mus musculus [7]): Active; Activity (Mus musculus [8]): 27.43; IC50 [11]: 86000 nM; Activity (Rattus norvegicus [9]): 59.4 g

More lines, main results first:

Row | IC50 [1] [nM] | IC50 [2] [nM] | SMILES | Ratio IC50 (J774) | also measured
7 | > 100000 | 85 | CCOCCc1cc(-c2ccc(S(C)(=O)=O)cc2)n(-c2ccc(C(F)(F)F)cc2)c1C | > 1180 | 
8 | > 100000 | 15 | CCOCCc1cc(-c2ccc(S(C)(=O)=O)cc2)n(-c2ccccc2)c1C | > 6670 | Activity (Rattus norvegicus [3]): 49.1 g; Activity (Rattus norvegicus [4]): 59.6 g; Activity (Mus musculus [5]): 11.4; Activity (Rattus norvegicus [6]): 1.37 mL; Activity (Mus musculus [7]): Active; Activity (Mus musculus [8]): 26.5; Activity (Rattus norvegicus [9]): 53.8 g
9 | > 100000 | 18 | COCCc1cc(-c2ccc(S(C)(=O)=O)cc2)n(-c2ccc(F)cc2)c1C | > 5560 | 
10 | > 100000 | 49 | COCCc1cc(-c2ccc(S(C)(=O)=O)cc2)n(-c2ccc(C(F)(F)F)cc2)c1C | > 2040 | 
11 | > 100000 | 47 | CCOCCc1cc(-c2ccc(S(C)(=O)=O)cc2)n(-c2ccc(F)cc2)c1C | > 2130 | 
12 | > 100000 | 110 | CCCOCCc1cc(-c2ccc(S(C)(=O)=O)cc2)n(-c2ccc(C(F)(F)F)cc2)c1C | > 909 | 
13 | > 100000 | 30 | CCCOCCc1cc(-c2ccc(S(C)(=O)=O)cc2)n(-c2ccc(F)cc2)c1C | > 3330 | Activity (Rattus norvegicus [3]): 52.7 g; Activity (Rattus norvegicus [4]): 52.4 g; Activity (Mus musculus [5]): 16.7; Activity (Rattus norvegicus [6]): 1.45 mL; Activity (Mus musculus [7]): Active; Activity (Mus musculus [8]): 38.1; Activity (Rattus norvegicus [9]): 56.8 g

Reference: ChEMBL document CHEMBL1155807, “Synthesis, biological evaluation, and enzyme docking simulations of 1,5-diarylpyrrole-3-alkoxyethyl ethers as selective cyclooxygenase-2 inhibitors endowed with anti-inflammatory and antinociceptive activity” (J Med Chem, 2008)
